In PubChem BioAssay AID504495 (The Scripps Research Institute Molecular Screening Center, 2011) one finds inhibition data, which are given here for 1 compound.

Each structure is given as a SMILES string.

This test concerns the target Platelet-activating factor acetylhydrolase 2, cytoplasmic (Mus musculus) (UniProt Q8VDG7). Put plainly: PAFAH2 inhibition in cultured cells, late-stage follow-up, cell-based, gel-based competitive ABPP, fluorescence, powder samples (AID 504495). The note with it: BW5147 murine T cells, in situ gel ABPP, FP-Rh, 4 h; at 0.03 µM; active compounds read high. The method, boiled down:
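Test system: murine BW5147 T cells; probe or stimulus: rhodamine fluorophosphonate probe (FP-Rh), 2 µM final; times: cells 4 h 37 °C, probe 30 min 25 °C; signal: in-gel fluorescence scan after SDS-PAGE, PAFAH2 band optical density; read-out basis: % inhibition versus DMSO-treated cells; controls: DMSO-treated cells, blank gel background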

Platelet-activating factor acetylhydrolase 2, cytoplasmic (Mus musculus), sequence (Q8VDG7 whole entry, looked up): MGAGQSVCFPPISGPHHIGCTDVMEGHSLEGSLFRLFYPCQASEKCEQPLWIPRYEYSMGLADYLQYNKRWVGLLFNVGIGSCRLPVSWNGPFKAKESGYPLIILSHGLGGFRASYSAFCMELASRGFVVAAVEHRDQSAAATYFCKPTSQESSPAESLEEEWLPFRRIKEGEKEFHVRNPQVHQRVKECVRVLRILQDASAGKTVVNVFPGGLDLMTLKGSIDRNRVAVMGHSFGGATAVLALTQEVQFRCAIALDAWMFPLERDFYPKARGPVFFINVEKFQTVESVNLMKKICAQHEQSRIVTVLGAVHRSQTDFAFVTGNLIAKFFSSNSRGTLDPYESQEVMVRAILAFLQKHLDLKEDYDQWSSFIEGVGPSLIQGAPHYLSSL

As to `O=C(N1CCCC1)n1ncc(-c2ccc(-c3ccccc3)cc2)n1`, the inhibition was 100%.

As usually defined, the inhibition is the change of the read-out against control, counted positive when it falls.
